The test system of series [1] is Influenza A virus. Briefly: Antiviral activity against Influenza A virus (A/WSN/1933(H1N1)) infected in MDCK cells assessed as inhibition of virus-induced cytopathic effect at 100 uM measured after 40 hrs incubation by inverted microscpic imaging analysis. The format is functional. The procedure, abridged:
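MDCK cells infected with influenza A/WSN/33 (H1N1), with compounds at 100 μM. Viral CPE judged by direct microscopic observation. DMSO served as the negative control and oseltamivir phosphate as the positive control. Triplicate experiments, with standard deviations.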

Series [2] has as its system Influenza A virus. The experiment in a line: Antiviral activity against Influenza A virus (A/WSN/1933(H1N1)) infected in MDCK cells assessed as s reduction in virus-induced cytopathic effect after 40 hrs incubation by CellTiter-Glo assay. The format is functional, organism-based. The procedure, abridged:
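CPE-based dose–response in MDCK cells infected with A/WSN/33 (H1N1), using the CellTiter-Glo viability read-out. Medium with 1% DMSO was the negative control and oseltamivir phosphate the positive control. IC50 is the concentration giving 50% inhibition of virus-induced CPE. Means of duplicate samples from three independent experiments.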

Series [3] is described as follows: Cytotoxicity against MDCK cells assessed as reduction in cell viability by CellTiter-Glo assay. The format is cell-based, Canis lupus familiaris. The note with it: dog. The procedure, abridged:
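Viability of normal, uninfected MDCK cells measured by CellTiter-Glo. Medium containing 1% DMSO was the negative control. CC50 is the concentration that reduces viability by 50%.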

Series [4] in a line: Selectivity ratio of CC50 for MDCK cells to IC50 for Influenza A virus A/WSN/33(H1N1) infected in MDCK cells. The note with it: dog, read-out: Ratio CC50/IC50. The format is toxicity, cell-based. The procedure, abridged:
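Selectivity index calculated as CC50 (uninfected MDCK cells, CellTiter-Glo) divided by IC50 (inhibition of A/WSN/33 H1N1-induced CPE in MDCK cells).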

The next series deals with Influenza B virus. The experiment in a line: Antiviral activity against Influenza B virus (B/Sichuan/531/2018(Victoria)) infected in cells assessed as reduction in infected cells. It counts as functional, organism-based.
In series [5] the test system is Influenza A virus. Briefly: Antiviral activity against Influenza A virus (A/Hong Kong/4801/2014 (H3N2)) infected in cells assessed as reduction in infected cells. The format is functional, organism-based.
Series [6] can be described thus: Selectivity index, ratio of CC50 for MDCK cells to IC50 for antiviral activity against Influenza A virus (A/Hong Kong/4801/2014 (H3N2)). The format is toxicity. The note with it: dog, read-out: Ratio CC50/IC50.

A value given as a limit tells only on which side of the number the result lay.

With `CC1(C)CC[C@]2(C(=O)NCCOCCn3cc(OCc4cc(COc5cn(CCOCCNC(=O)[C@]67CCC(C)(C)C[C@H]6C6=CC[C@@H]8[C@@]9(C)CC[C@H](O)C(C)(C)[C@@H]9CC[C@@]8(C)[C@]6(C)CC7)nn5)cc(COc5cn(CCOCCNC(=O)[C@]67CCC(C)(C)C[C@H]6C6=CC[C@@H]8[C@@]9(C)CC[C@H](O)C(C)(C)[C@@H]9CC[C@@]8(C)[C@]6(C)CC7)nn5)c4)nn3)CC[C@]3(C)C(=CC[C@@H]4[C@@]5(C)CC[C@H](O)C(C)(C)[C@@H]5CC[C@]43C)[C@@H]2C1`, in the series on Influenza A virus [1], the inhibition at 100 µM is greater than 80%. Also, the IC50 in the series on Influenza A virus [2] turned out to be 16.7 µM. The half-maximal cytotoxic concentration (CC50) in series [3] was greater than 100 µM. Further, in series [4], the selectivity ratio was greater than 5.98.
With `CC1(C)CC[C@]2(C(=O)NCCc3cn(Cc4cc(Cn5cc(CCNC(=O)[C@]67CCC(C)(C)C[C@H]6C6=CC[C@@H]8[C@@]9(C)CC[C@H](O)C(C)(C)[C@@H]9CC[C@@]8(C)[C@]6(C)CC7)nn5)cc(Cn5cc(CCNC(=O)[C@]67CCC(C)(C)C[C@H]6C6=CC[C@@H]8[C@@]9(C)CC[C@H](O)C(C)(C)[C@@H]9CC[C@@]8(C)[C@]6(C)CC7)nn5)c4)nn3)CC[C@]3(C)C(=CC[C@@H]4[C@@]5(C)CC[C@H](O)C(C)(C)[C@@H]5CC[C@]43C)[C@@H]2C1`, the inhibition at 100 µM with Influenza A virus [1] is greater than 80%. Moreover, in the series with Influenza A virus [2], the IC50 came out at 31.6 µM. In addition, the CC50 in series [3] is greater than 100 µM. Moreover, the selectivity ratio in series [4] was greater than 3.17.
In the same order, the values of `CC1(C)CC[C@]2(C(=O)NCCOCCOCCOCCn3cc(OCc4cc(COc5cn(CCOCCOCCOCCNC(=O)[C@]67CCC(C)(C)C[C@H]6C6=CC[C@@H]8[C@@]9(C)CC[C@H](O)C(C)(C)[C@@H]9CC[C@@]8(C)[C@]6(C)CC7)nn5)cc(COc5cn(CCOCCOCCOCCNC(=O)[C@]67CCC(C)(C)C[C@H]6C6=CC[C@@H]8[C@@]9(C)CC[C@H](O)C(C)(C)[C@@H]9CC[C@@]8(C)[C@]6(C)CC7)nn5)c4)nn3)CC[C@]3(C)C(=CC[C@@H]4[C@@]5(C)CC[C@H](O)C(C)(C)[C@@H]5CC[C@]43C)[C@@H]2C1` are greater than 80%, 9.84 µM, greater than 100 µM and greater than 10.2.
Regarding `CCOC(=O)C1=C[C@@H](OC(CC)CC)[C@H](NC(C)=O)[C@@H](N)C1` [OSELTAMIVIR PHOSPHATE], the inhibition at 100 µM with Influenza A virus [1] is greater than 80%. Moreover, the IC50 was greater than 100 µM in the series on Influenza B virus, 1.82 µM in the series on Influenza A virus [2] and greater than 100 µM in the series on Influenza A virus [5]. The CC50 in series [3] is greater than 100 µM. In series [4], the selectivity ratio is greater than 55.
`CC1(C)CC[C@]2(C(=O)NCc3cn(Cc4cc(Cn5cc(CNC(=O)[C@]67CCC(C)(C)C[C@H]6C6=CC[C@@H]8[C@@]9(C)CC[C@H](O)C(C)(C)[C@@H]9CC[C@@]8(C)[C@]6(C)CC7)nn5)cc(Cn5cc(CNC(=O)[C@]67CCC(C)(C)C[C@H]6C6=CC[C@@H]8[C@@]9(C)CC[C@H](O)C(C)(C)[C@@H]9CC[C@@]8(C)[C@]6(C)CC7)nn5)c4)nn3)CC[C@]3(C)C(=CC[C@@H]4[C@@]5(C)CC[C@H](O)C(C)(C)[C@@H]5CC[C@]43C)[C@@H]2C1`: the inhibition at 100 µM in the series on Influenza A virus [1] was greater than 80%. Moreover, in the series with Influenza A virus [2], the IC50 was found to be 6.86 µM. Moreover, the CC50 in series [3] is greater than 100 µM. In series [4], the selectivity ratio was greater than 14.6.
The matching figures for `CC1(C)CC[C@]2(C(=O)NCCCCc3cn(CC(CO)(Cn4cc(CCCCNC(=O)[C@]56CCC(C)(C)C[C@H]5C5=CC[C@@H]7[C@@]8(C)CC[C@H](O)C(C)(C)[C@@H]8CC[C@@]7(C)[C@]5(C)CC6)nn4)Cn4cc(CCCCNC(=O)[C@]56CCC(C)(C)C[C@H]5C5=CC[C@@H]7[C@@]8(C)CC[C@H](O)C(C)(C)[C@@H]8CC[C@@]7(C)[C@]5(C)CC6)nn4)nn3)CC[C@]3(C)C(=CC[C@@H]4[C@@]5(C)CC[C@H](O)C(C)(C)[C@@H]5CC[C@]43C)[C@@H]2C1`: greater than 80%, 25.1 µM, greater than 100 µM and greater than 3.99.
The matching figures for `CC1(C)CC[C@]2(C(=O)NCCc3cn(CC(CO)(Cn4cc(CCNC(=O)[C@]56CCC(C)(C)C[C@H]5C5=CC[C@@H]7[C@@]8(C)CC[C@H](O)C(C)(C)[C@@H]8CC[C@@]7(C)[C@]5(C)CC6)nn4)Cn4cc(CCNC(=O)[C@]56CCC(C)(C)C[C@H]5C5=CC[C@@H]7[C@@]8(C)CC[C@H](O)C(C)(C)[C@@H]8CC[C@@]7(C)[C@]5(C)CC6)nn4)nn3)CC[C@]3(C)C(=CC[C@@H]4[C@@]5(C)CC[C@H](O)C(C)(C)[C@@H]5CC[C@]43C)[C@@H]2C1`: greater than 80%, 2.87 µM, greater than 100 µM and greater than 34.8.
For `CC1(C)CC[C@]2(C(=O)NCCCCCc3cn(Cc4cc(Cn5cc(CCCCCNC(=O)[C@]67CCC(C)(C)C[C@H]6C6=CC[C@@H]8[C@@]9(C)CC[C@H](O)C(C)(C)[C@@H]9CC[C@@]8(C)[C@]6(C)CC7)nn5)cc(Cn5cc(CCCCCNC(=O)[C@]67CCC(C)(C)C[C@H]6C6=CC[C@@H]8[C@@]9(C)CC[C@H](O)C(C)(C)[C@@H]9CC[C@@]8(C)[C@]6(C)CC7)nn5)c4)nn3)CC[C@]3(C)C(=CC[C@@H]4[C@@]5(C)CC[C@H](O)C(C)(C)[C@@H]5CC[C@]43C)[C@@H]2C1`, the inhibition at 100 µM with Influenza A virus [1] is greater than 80%. Further, the cytotoxic concentration (CC50) in series [3] was greater than 100 µM.
Consider `CC1(C)CC[C@]2(C(=O)O)CC[C@]3(C)C(=CC[C@@H]4[C@@]5(C)CC[C@H](O)C(C)(C)[C@@H]5CC[C@]43C)[C@@H]2C1` [OLEANOLIC_ACID], for which, in the series on Influenza A virus [1], the inhibition at 100 µM is greater than 80%. Moreover, the IC50 in the series on Influenza A virus [2] is 72.3 µM. In addition, the CC50 in series [3] is greater than 100 µM. Moreover, the selectivity ratio in series [4] is greater than 1.38.
The matching figures for `CC1(C)CC[C@]2(C(=O)NCc3cn(CC(CO)(Cn4cc(CNC(=O)[C@]56CCC(C)(C)C[C@H]5C5=CC[C@@H]7[C@@]8(C)CC[C@H](O)C(C)(C)[C@@H]8CC[C@@]7(C)[C@]5(C)CC6)nn4)Cn4cc(CNC(=O)[C@]56CCC(C)(C)C[C@H]5C5=CC[C@@H]7[C@@]8(C)CC[C@H](O)C(C)(C)[C@@H]8CC[C@@]7(C)[C@]5(C)CC6)nn4)nn3)CC[C@]3(C)C(=CC[C@@H]4[C@@]5(C)CC[C@H](O)C(C)(C)[C@@H]5CC[C@]43C)[C@@H]2C1`: greater than 80%, 4.69 µM, greater than 100 µM and greater than 21.3.
With `CC1(C)CC[C@]2(C(=O)NCCCCCc3cn(CC(CO)(Cn4cc(CCCCCNC(=O)[C@]56CCC(C)(C)C[C@H]5C5=CC[C@@H]7[C@@]8(C)CC[C@H](O)C(C)(C)[C@@H]8CC[C@@]7(C)[C@]5(C)CC6)nn4)Cn4cc(CCCCCNC(=O)[C@]56CCC(C)(C)C[C@H]5C5=CC[C@@H]7[C@@]8(C)CC[C@H](O)C(C)(C)[C@@H]8CC[C@@]7(C)[C@]5(C)CC6)nn4)nn3)CC[C@]3(C)C(=CC[C@@H]4[C@@]5(C)CC[C@H](O)C(C)(C)[C@@H]5CC[C@]43C)[C@@H]2C1`, the selectivity ratio in series [6] is greater than 83.3; in series [4], greater than 175. Further, the inhibition at 100 µM with Influenza A virus [1] is greater than 80%. Moreover, the results for the 50% inhibitory concentration (IC50) in the series on Influenza B virus, in the series on Influenza A virus [2] and in the series with Influenza A virus [5] were greater than 100 µM, 0.57 µM and 1.2 µM, respectively. Moreover, in series [3], the half-maximal cytotoxic concentration (CC50) was greater than 100 µM.
